Blank lines part the entries; values can stand above or below the compound they belong to.
Assays:
BRD4(1) [1] = molecular target: T1, BRD4(1) (Homo sapiens, UniProt O60885); experiment: Thermal shift assay; assay type: binding
BRD4(1) [2] = molecular target: T1, BRD4(1); experiment: Alphascreen assay against BRD4; assay type: biochemical
c-Myc [3] = experiment: qRT-PCR of c-Myc mRNA in MV4-11; assay type: cell-based, human; settings: MV4-11, 48 h, 1 μM, 5 μM and 10 μM vs control
Procedure, shortened: (§1)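 Log-phase cells seeded at 5000 per well, grown 12 h, then given a range of test compound concentrations for 48 h, in triplicate wells. RNA extracted with TRIzol; reverse transcription with iScript (25 °C 5 min, 42 °C 30 min, 85 °C 5 min). EvaGreen qPCR used gene-specific primers. Expression by 2−ΔΔCt, normalised to GAPDH; one-way ANOVA with Tukey's test.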

CDK6 = experiment: qRT-PCR of CDK6 mRNA in MV4-11; assay type: cell-based, human; settings: MV4-11, 48 h, 1 μM, 5 μM and 10 μM vs control
Procedure, shortened: as §1

c-Myc [4] = experiment: Western blotting of c-Myc in MV4-11; assay type: cell-based, human; settings: MV4-11, 48 h, Western blot
Procedure, shortened: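 MV4-11 cells treated 48 h with several compound concentrations, then lysed 30 min on ice in RIPA with PMSF and cleared at 12,000 r/min, 4 °C. Protein quantified by BCA, run on 8% SDS-PAGE, blotted to PVDF and blocked in 5% milk/TBST. Probed with anti-c-Myc (1:1000, 4 °C overnight) and HRP anti-rabbit (1:50000, 1 h), then ECL. Densitometry relative to GAPDH; ANOVA/Tukey.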

MV4-11 cells [5] = experiment: Cell cycle analysis by flow cytometry; assay type: cell-based, human; settings: MV4-11, 48 h
Procedure, shortened: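 Cells seeded at 5 × 10^3 per well, grown 12 h, then exposed to graded test compound concentrations or DMSO for 48 h at 37 °C. Fixed overnight in 70% ethanol at 4 °C. RNase A (about 50 μg/mL final) at 37 °C for 30 min, then PI (about 65 μg/mL final) on ice in the dark for 30 min. Flow cytometry within 1 h; one-way ANOVA with Tukey's test.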

MV4-11 cells [6] = experiment: Apoptosis analysis by flow cytometry; assay type: cell-based, human; settings: MV4-11, 1 μM, 5 μM and 10 μM vs control
Procedure, shortened: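 Harvested cells washed in cold PBS and resuspended at 10^6/mL in 1× Annexin binding buffer. Stained with Alexa Fluor 488 Annexin V plus propidium iodide (100 μg/mL working solution) for 15 min at room temperature in the dark, then analysed by flow cytometry. Groups compared by one-way ANOVA with Tukey's test.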

SMILES: CCc1noc2cc(OC)c(NS(=O)(=O)c3ccccc3OC)cc12 [Compound 11h, N-(3-Ethyl-6-methoxybenzo[d]isoxazol-5-yl)-2-methoxybenzenesulfonamide]
IC50 (BRD4(1) [2]): 94 nM

SMILES: CCc1noc2cc(OC)c(NS(=O)(=O)CC)cc12 [Compound 11a, N-(3-Ethyl-6-methoxybenzo[d]isoxazol-5-yl)ethanesulfonamide]
binding activity to BRD4 (TSA), in words (BRD4(1) [1]): moderate binding activity

SMILES: CCc1noc2cc(OC)c(NS(=O)(=O)c3ccc(OC)cc3)cc12 [Compound 11r, N-(3-Ethyl-6-methoxybenzo[d]isoxazol-5-yl)-4-methoxybenzenesulfonamide]
mRNA expression of c-Myc (c-Myc [3]): decreased significantly
mRNA expression of CDK6 (CDK6): decreased significantly
c-Myc expression at the protein level (c-Myc [4]): remarkable dose-dependent decrease
cell cycle arrest, in words (MV4-11 cells [5]): induce cell cycle arrest in G0/G1 phase in a dose-dependent manner
apoptosis rate, in words (MV4-11 cells [6]): significantly increased

SMILES: CCc1noc2cc(OC)c(NS(=O)(=O)c3cccnc3)cc12 [Compound 11z, N-(3-Ethyl-6-methoxybenzo[d]isoxazol-5-yl)pyridine-3-sulfonamide]
binding activity to BRD4 (TSA), in words (BRD4(1) [1]): good binding activities

Results, then the compound that gave them:

binding activity to BRD4 (TSA), in words (BRD4(1) [1]): good binding activities
SMILES: CCc1noc2cc(OC)c(NS(=O)(=O)c3cccs3)cc12 [Compound 11y, N-(3-Ethyl-6-methoxybenzo[d]isoxazol-5-yl)thiophene-2-sulfonamide]

binding activity to BRD4 (TSA), in words (BRD4(1) [1]): moderate activity
SMILES: CCc1noc2cc(OC)c(NS(=O)(=O)c3ccccc3)cc12 [Compound 11d, N-(3-Ethyl-6-methoxybenzo[d]isoxazol-5-yl)benzenesulfonamide]

From publication PMC8905034 (Acta Pharmacologica Sinica, 2022)
